Drawing on ChEMBL document CHEMBL2163344, “Immunomodulatory properties of novel nucleotide oligomerization domain 2 (nod2) agonistic desmuramyldipeptides” (J Med Chem, 2012), this text covers Activity for one compound.

Calls of active or inactive are those of the source. No cut-off for these calls is given here.

For this test, the system named is PBMC. Put plainly: Immunomodulatory activity in human PBMCs assessed as reduction in PMA/ionomycin-induced TNFalpha release at 20 uM incubated for 18 hrs by multiplexed cytokine assay. The format is functional, cell-based. A digest of the protocol: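 Ficoll-isolated human PBMC, 1 × 10^6 cells per well, treated with 20 μM compound (DMSO ≤0.1%) plus PMA 3.33 ng/mL and ionomycin 500 nM for 18 h at 37 °C, 5% CO2. Cell-free supernatant cytokines measured by CBA human inflammatory kit on a flow cytometer against recombinant standards. Reported as % of PMA/ionomycin-only release; duplicates, three experiments, three donors.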

With `CCOC(=O)CC[C@@H](NC(=O)[C@H](C)NC(=O)CNC(=O)c1cc2ccccc2[nH]1)C(N)=O`, the outcome was Active.
